Measured values reported in the EternaBench riboswitch data.

System: MS2 coat protein
Experiment: apparent Kd, MS2 coat protein; higher = weaker binding; RNA-MaP array; FMN 200 µM where present
In short: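 Binding was read on Illumina sequencing-chip clusters where stalled E. coli RNA polymerase had transcribed each design. A titration of SNAP-549-labelled MS2 coat protein began at 0.7 or 1.5 nM and doubled to 3 µM, once without ligand and once with constant ligand, in 100 mM Tris-HCl pH 7.5, 80 mM KCl, 4 mM MgCl2, BSA, DTT, yeast tRNA and Tween-20. The apparent Kd is the median of filtered per-cluster binding-curve fits, based on green signal normalised to red-channel RNA signal and control-cluster median Fmax.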

[1] = designed as: ON switch for flavin mononucleotide, no ligand
[2] = ligand present: flavin mononucleotide, designed as: ON switch for flavin mononucleotide
[3] = designed as: OFF switch for flavin mononucleotide, no ligand
[4] = ligand present: flavin mononucleotide, designed as: OFF switch for flavin mononucleotide

| Sequence | apparent Kd [1] [nM] | apparent Kd [2] [nM] | apparent Kd [3] [nM] | apparent Kd [4] [nM] |
| --- | --- | --- | --- | --- |
| UUGGACGUCGUAGGAUAUGUAGGAUAUUCAUACAUGAGGAUCACCCAUGUUGACAUGGAAGAAGGACAGAAGGACGAUGUCCAU | 8.63 | 4.56 | – | – |
| GGUACUCAAAGAGUACGGAGUCGAACAUGAGGAUCACCCAUGUAGGAUAUGCUAAGCUUGAAGUUGCAGAAGGACAUGUGCAGC | – | – | 10.7 | 11.1 |
| CAGCGAUAGCUGAACAAUCUAUCUGAGGAUAUUCAUAUAAACAUGAGGAUCACCCAUGUAAAUUGGGAGAAGGCAGAUAGAUUG | 18 | 5.06 | – | – |
| CUUUUGUGAGGAUAUCAGUAGUAAAAAAAUAAAAUUACUACUGAGAAGGCACAUGAGGAUCACCCAUGUUCCUC | – | – | 30.7 | 237 |
| GUAUAUCACUCAGGAUAUCUGUAAUUUGUUGAAACAUGAGGAUCACCCAUGUUCAUGAAUUUAUAGGAGAAGGGAGAGAUAUAC | 4.58 | 4.69 | – | – |
| GUCAGCUCGUGAGGAUAUACAACACUGCUACGGCAGUGUAUUAAGAUCACAUGAGGAUCACCCAUGUAGAAGGCACGAGCUGAU | – | – | 14 | 242 |
| AACAGUACAGGAUAUACAUGAGGAUCACCCAUGUGAGAAUUAAGUGGAAAACCACAAAGUAGAAGGGUACUGGA | – | – | 29.8 | 269 |
| CUUUAGUGAGGAUAUCUGGCUUCGAUCGUGAGAUCGAGGCUAGAGAAGGCACAUGAGGAUCACCCAUGUUCCUU | – | – | 15.4 | 34.7 |
| CAAUUUAUAACAGGAUAUGUAAUUCAAUAGAAAAUAGAAGGGUUUUAUACAUGAGGAUCACCCAUGUCAUGUAUCAUAAUUACC | – | – | 143 | 122 |
| UAAAUUUACAAGAAGGCUAACAUGAGGAUCACCCAUGUUGUACAUGGAUAUAGAGGAUAUUGCUAAUAAUUAUUUAUCAUAAUU | – | – | 24.2 | 19.5 |
| AAAAGCUCAGGAUAUACGGUCUGUUGUUGAGAAAUAAAAAAACAUGAGGAUCACCCAUGUAGAAGGGAGCGAAA | – | – | 79.5 | 160 |
| CUCAUGUUAGGAUAUGCGCUCGACGUAGUGGUUGAGCUCUAGCAGAAGGAACAUGAGGAUCACCCAUGUUUGCA | – | – | 68.5 | 21.3 |
| UUUCUUGGGCAAGGAUAUCCUGUGCGGUUCCGGCUCGUGUCUGUCACAUGAGGAUCACCCAUGUGGGAGAAGGUGCCUGCAGUC | – | – | 6.22 | 7.07 |
| CAUCUGUGAGGAUAUGGUGAGUAGUGCCUGAGCGCUGCUCACCAGAAGGCACAUGAGGAUCACCCAUGUAUGAC | – | – | 48.4 | 188 |
| UAUAUAUAGGCAGGAUAUACAUGUAUAUAUAAUAUAUUAUAUAAUAUUACAUGAGGAUCACCCAUGUAGAAGGGCCAUAAUAUA | – | – | 48.3 | 66.9 |
| CCAGACGUAGGAUAUACAUUUGGGUAAUCCCGCGGAUAAUUACAUGAGGAUCACCCAUGUAGAAGGGCGGUAAA | – | – | 38.7 | 28 |
| GGUGUAGGAGGAUAUACAUGAGGAUCACCCAUGUGGCCACGUUGUAAGAUGACAUUAUGUAGAAGGCUUAGUGG | – | – | 90.4 | 89.8 |
| AAUUAAUUGUAGAAGGUACUUAAUUAUGAUAUGUAAGGAUAUACGAUAUUAUUACGACAUGUAUGACAUGAGGAUCACCCAUGU | 12.4 | 9.23 | – | – |
| GCCAUCGUAUGAGGAUAUGACACCGAAACGGUGUCAGAAGGCAUGUCGAUAGACAUGAGGAUCACCCAUGUAUUAACGAUGGCA | 740 | 94.2 | – | – |
| CGUACACAUGAGGAUCACCCAUGUCAGAUUUGGUCAGGAUAUGGGCGGCAUCCGCUAUUGCCAGAAGGGACUGUUG | 83.1 | 160 | – | – |
| GCUGUCGUAUGAGGAUAUGGUCAGCUUUGCUGACCAGAAGGCAUGUCAAUAGACAUGAGGAUCACCCAUGUAGUAAAGACAGCA | 402 | 39 | – | – |
| CCAGCAAAUGUAAGGAUAUGCUGGUCCUUGGAUCAGCAGAAGGUACAUGAGGAUCACCCAUGUCGUGGAGCUGG | – | – | 29.4 | 160 |
| UGGUACUAGGGAGGAUAUGGGAAGAUACAUGAGGAUCACCCAUGUUUAAGAAUGCCGAGAAGCAACUAGAAGGCCCUAGUACCU | 332 | 19.5 | – | – |
| GUCGUGUGAGGAUAUGAUUUUUCGGCGGGAUUGCGACUGCUUCAGAAGGCACAUGAGGAUCACCCAUGUAUGUC | – | – | 10.7 | 25.5 |
| CAUGUCUGAGGAUAUCGUUAUUUGUACAUGAGGAUCACCCAUGUCCUAUUUAUUAUAUUUCGAGAAGGCAGUGUAU | – | – | 16.9 | 18.2 |
| AUAAAGCGAGGAUAUCGCGCGGAGUACAUGAGGAUCACCCAUGUGGUCCGCAGUCCUGCGCGAGAAGGCGCAUUCC | – | – | 138 | 54.2 |
| UUCGAAUUGUAGGAUAUUUUGCCCGAUUGGGCGGGAGAAGGGCAGACAUGAGGAUCACCCAUGUGUCAGGCAGU | – | – | 40.8 | 40.5 |
